In ChEMBL document CHEMBL4680165, “β-Lactams with antiproliferative and antiapoptotic activity in breast and chemoresistant colon cancer cells” (Eur J Med Chem, 2020):

Tests used:
[1] = system: Hs-578T; assay: Antiproliferative activity against human Hs-578T cells assessed as cell growth inhibition; assay type: functional
In short: (§1)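 NCI 60 cell line screen. Five concentrations (100, 10, 1, 0.1 and 0.01 µM) with 48 h drug exposure. GI50 is the molar concentration giving 50% growth inhibition; TGI and LC50 were also derived.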

[2] = system: OVCAR-5; assay: Antiproliferative activity against human OVCAR-5 cells assessed as cell growth inhibition; assay type: functional; in short: as §1
[3] = system: EKVX; assay: Antiproliferative activity against human EKVX cells assessed as cell growth inhibition; assay type: functional; in short: as §1
[4] = system: COLO 205; assay: Antiproliferative activity against human COLO 205 cells assessed as cell growth inhibition; assay type: functional; in short: as §1
[5] = system: UDP-glucuronosyltransferases (UGTs); assay: Metabolic stability in human liver microsomes assessed as UGT-mediated N-glucuronidation by measuring half life at 3 uM measured up to 45 mins by LC-MS/MS analysis; assay type: ADME; settings: microsomes, 0.75 h, 3 µM
In short: (§2)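 Pooled human liver microsomes (0.5 mg/mL protein final) with alamethicin (25 µg/mg) in 0.1 M phosphate pH 7.4, compound 3 µM final (0.25% DMSO), preincubated 37 °C. Reaction started with UDPGA (1 mM final). Sampled at 0, 5, 15, 30, 45 min into methanol, analysed by LC-MS/MS. Minus-UDPGA control run 45 min. Single incubations; t½ and CLint taken from the elimination rate constant.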

[6] = system: 786-0; assay: Antiproliferative activity against human 786-0 cells assessed as cell growth inhibition; assay type: functional; in short: as §1
[7] = system: HOP-62; assay: Antiproliferative activity against human HOP-62 cells assessed as cell growth inhibition; assay type: functional; in short: as §1
[8] = system: LOX IMVI; assay: Antiproliferative activity against human LOX IMVI cells assessed as cell growth inhibition; assay type: functional; in short: as §1
[9] = system: BT-549; assay: Antiproliferative activity against human BT-549 cells assessed as cell growth inhibition; assay type: functional; in short: as §1
[10] = system: OVCAR-3; assay: Antiproliferative activity against human OVCAR-3 cells assessed as cell growth inhibition; assay type: functional; in short: as §1
[11] = system: NCI-H23; assay: Antiproliferative activity against human NCI-H23 cells assessed as cell growth inhibition; assay type: functional; in short: as §1
[12] = system: SN12C; assay: Antiproliferative activity against human SN12C cells assessed as cell growth inhibition; assay type: functional
In short: (§3)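 NCI60 cell line screen: cells exposed for 48 h to five concentrations (100, 10, 1, 0.1 and 0.01 µM). GI50 is the molar concentration giving 50% growth inhibition; TGI and LC50 were also determined.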

[13] = system: U-251; assay: Antiproliferative activity against human U251 cells assessed as cell growth inhibition; assay type: functional; in short: as §3
[14] = system: UACC-62; assay: Antiproliferative activity against human UACC-62 cells assessed as cell growth inhibition; assay type: functional; in short: as §3
[15] = system: TK-10; assay: Antiproliferative activity against human TK-10 cells assessed as cell growth inhibition; assay type: functional; in short: as §3
[16] = system: MCF7; assay: Antiproliferative activity against human MCF7 cells assessed as cell growth inhibition; assay type: functional; in short: as §1
[17] = system: SK-MEL-28; assay: Antiproliferative activity against human SK-MEL-28 cells assessed as cell growth inhibition; assay type: functional; in short: as §3
[18] = system: PC-3; assay: Antiproliferative activity against human PC-3 cells assessed as cell growth inhibition; assay type: functional; in short: as §1
[19] = system: MCF7; assay: Antiproliferative activity against human MCF7 cells assessed as reduction in cell viability after 72 hrs by alamar blue assay; assay type: functional, cell-based; settings: MCF7, 72 h
In short: (§4)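 Cells seeded at 5 x 10^3/well (MCF-7) or 1 x 10^4/well (HT-29, HEK-293T) and treated after 24 h with serial dilutions (0.001-100 µM) in 1% v/v ethanol vehicle. Alamar Blue 10% v/v added at 72 h, then 3-5 h at 37 °C in the dark; fluorescence ex 530/em 590 nm. Viability relative to vehicle; IC50 from dose-response curves; mean of three experiments in triplicate.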

[20] = system: SK-OV-3; assay: Antiproliferative activity against human SK-OV-3 cells assessed as cell growth inhibition; assay type: functional; in short: as §3
[21] = system: SK-MEL-5; assay: Antiproliferative activity against human SK-MEL-5 cells assessed as cell growth inhibition; assay type: functional; in short: as §3
[22] = system: SW-620; assay: Antiproliferative activity against human SW-620 cells assessed as cell growth inhibition; assay type: functional; in short: as §3
[23] = system: HT-29; assay: Antiproliferative activity against human HT-29 cells assessed as cell growth inhibition; assay type: functional; in short: as §1
[24] = system: HCT-116; assay: Antiproliferative activity against human HCT-116 cells assessed as cell growth inhibition; assay type: functional; in short: as §1
[25] = system: MDA-MB-435; assay: Antiproliferative activity against human MDA-MB-435 cells assessed as cell growth inhibition; assay type: functional; in short: as §1
[26] = system: SK-MEL-2; assay: Antiproliferative activity against human SK-MEL-2 cells assessed as cell growth inhibition; assay type: functional; in short: as §3
[27] = system: UDP-glucuronosyltransferases (UGTs); assay: Metabolic stability in human liver microsomes assessed as UGT-mediated N-glucuronidation by measuring intrinsic clearance at 3 uM measured up to 45 mins by LC-MS/MS analysis; assay type: ADME; settings: microsomes, 0.75 h, 3 µM; in short: as §2
[28] = system: CAKI-1; assay: Antiproliferative activity against human […] cells assessed as cell growth inhibition; assay type: functional; in short: as §1
[29] = system: SNB-19; assay: Antiproliferative activity against human SNB-19 cells assessed as cell growth inhibition; assay type: functional; in short: as §3
[30] = system: HCT-15; assay: Antiproliferative activity against human HCT-15 cells assessed as cell growth inhibition; assay type: functional; in short: as §1
[31] = system: OVCAR-4; assay: Antiproliferative activity against human OVCAR-4 cells assessed as cell growth inhibition; assay type: functional; in short: as §1
[32] = system: M14; assay: Antiproliferative activity against human M14 cells assessed as cell growth inhibition; assay type: functional; in short: as §1
[33] = system: IGROV-1; assay: Antiproliferative activity against human IGROV-1 cells assessed as cell growth inhibition; assay type: functional; in short: as §1
[34] = Antiproliferative activity against human NCI-H332M cells assessed as cell growth inhibition; assay type: functional; in short: as §1
[35] = system: NCI-H460; assay: Antiproliferative activity against human NCI-H460 cells assessed as cell growth inhibition; assay type: functional; in short: as §1
[36] = system: SNB-75; assay: Antiproliferative activity against human SNB-75 cells assessed as cell growth inhibition; assay type: functional; in short: as §3
[37] = system: NCI/ADR-RES; assay: Antiproliferative activity against human NCI/ADR-RES cells assessed as cell growth inhibition; assay type: functional; in short: as §1
[38] = system: OVCAR-8; assay: Antiproliferative activity against human OVCAR-8 cells assessed as cell growth inhibition; assay type: functional; in short: as §1
[39] = system: HOP-92; assay: Antiproliferative activity against human HOP-92 cells assessed as cell growth inhibition; assay type: functional; in short: as §1
[40] = system: MOLT-4; assay: Antiproliferative activity against human MOLT-4 cells assessed as cell growth inhibition; assay type: functional; in short: as §1
[41] = system: RPMI-8226; assay: Antiproliferative activity against human RPMI-8226 cells assessed as cell growth inhibition; assay type: functional; in short: as §1
[42] = system: HT-29; assay: Antiproliferative activity against human HT-29 cells assessed as reduction in cell viability after 72 hrs by alamar blue assay; assay type: functional, cell-based; settings: HT-29, 72 h; in short: as §4
[43] = system: NCI-H226; assay: Antiproliferative activity against human NCI-H226 cells assessed as cell growth inhibition; assay type: functional; in short: as §1
[44] = system: K562; assay: Antiproliferative activity against human K-562 cells assessed as cell growth inhibition; assay type: functional; in short: as §1
[45] = system: Malme-3M; assay: Antiproliferative activity against human Malme-3M cells assessed as cell growth inhibition; assay type: functional; in short: as §1
[46] = system: CCRF-CEM; assay: Antiproliferative activity against human CCRF-CEM cells assessed as cell growth inhibition; assay type: functional; in short: as §1
[47] = Selectivity index, ratio of IC50 for human MCF7 cells to IC50 for human HT-29 cells assessed as reduction in cell viability after 72 hrs by alamar blue assay; assay type: functional
[48] = system: SF-295; assay: Antiproliferative activity against human SF295 cells assessed as cell growth inhibition; assay type: functional; in short: as §1
[49] = system: UO-31; assay: Antiproliferative activity against human UO-31 cells assessed as cell growth inhibition; assay type: functional; in short: as §3
[50] = system: ACHN; assay: Antiproliferative activity against human ACHN cells assessed as cell growth inhibition; assay type: functional; in short: as §1
[51] = system: KM12; assay: Antiproliferative activity against human KM12 cells assessed as cell growth inhibition; assay type: functional; in short: as §1
[52] = system: DU-145; assay: Antiproliferative activity against human DU-145 cells assessed as cell growth inhibition; assay type: functional; in short: as §1
[53] = system: T47D; assay: Antiproliferative activity against human T47D cells assessed as cell growth inhibition; assay type: functional; in short: as §3
[54] = system: A549; assay: Antiproliferative activity against human A549 cells assessed as cell growth inhibition; assay type: functional; in short: as §1
[55] = system: HCC 2998; assay: Antiproliferative activity against human HCC-2998 cells assessed as cell growth inhibition; assay type: functional; in short: as §1
[56] = system: SF-539; assay: Antiproliferative activity against human SF539 cells assessed as cell growth inhibition; assay type: functional; in short: as §3
[57] = system: MDA-MB-231; assay: Antiproliferative activity against human MDA-MB-231 cells assessed as cell growth inhibition; assay type: functional; in short: as §1
[58] = system: NCI-H522; assay: Antiproliferative activity against human […] cells assessed as cell growth inhibition; assay type: functional; in short: as §1
[59] = system: SR; assay: Antiproliferative activity against human SR cells assessed as cell growth inhibition; assay type: functional; in short: as §3
[60] = system: A498; assay: Antiproliferative activity against human A498 cells assessed as cell growth inhibition; assay type: functional; in short: as §1
[61] = system: HL-60; assay: Antiproliferative activity against human HL60 cells assessed as cell growth inhibition; assay type: functional; in short: as §1
[62] = system: MDA-MB-468; assay: Antiproliferative activity against human MDA-MB-468 cells assessed as cell growth inhibition; assay type: functional; in short: as §1
[63] = system: SF-268; assay: Antiproliferative activity against human SF-268 cells assessed as cell growth inhibition; assay type: functional; in short: as §1

COc1ccc([C@H]2[C@H](c3ccccc3)C(=O)N2c2cc(OC)c(OC)c(OC)c2)cc1F
GI50 [1]: 43.4 nM
GI50 [2]: 51.7 nM
GI50 [3]: 77.6 nM
GI50 [4]: 19.4 nM
t1/2 [5]: 23.5 h
GI50 [6]: 31.4 nM
GI50 [7]: 37.9 nM
GI50 [8]: 29.6 nM
GI50 [9]: 26.6 nM
GI50 [10]: 28 nM
GI50 [11]: 48.9 nM
GI50 [12]: 56.1 nM
GI50 [13]: 35.9 nM
GI50 [14]: 54.3 nM
GI50 [15]: 1680 nM
GI50 [16]: 29.6 nM
GI50 [17]: 1370 nM
GI50 [18]: 40.3 nM
IC50 [19]: 17 nM
GI50 [20]: 34.8 nM
GI50 [21]: 27.1 nM
GI50 [22]: 41.9 nM
GI50 [23]: 26 nM
GI50 [24]: 32.4 nM
GI50 [25]: 18.7 nM
GI50 [26]: 35.4 nM
CLH [27]: 0.98 µL/min/mg
GI50 [28]: 33.2 nM
GI50 [29]: 49.9 nM
GI50 [30]: 33.6 nM
GI50 [31]: 87.1 nM
GI50 [32]: 22.6 nM
GI50 [33]: 42.8 nM
GI50 [34]: 68.7 nM
GI50 [35]: 34.4 nM
GI50 [36]: 31.4 nM
GI50 [37]: 39.4 nM
GI50 [38]: 34.4 nM
GI50 [39]: 2840 nM
GI50 [40]: 38.1 nM
GI50 [41]: 41.3 nM
IC50 [42]: 9 nM
GI50 [43]: 35 nM
GI50 [44]: 32.1 nM
GI50 [45]: > 100000 nM
GI50 [46]: 36.1 nM
Ratio IC50 [47]: 1.88
GI50 [48]: 29 nM
GI50 [49]: 77.1 nM
GI50 [50]: 44 nM
GI50 [51]: 33.1 nM
GI50 [52]: 35.4 nM
GI50 [53]: > 100000 nM
GI50 [54]: 36.8 nM
GI50 [55]: 39.4 nM
GI50 [56]: 23.4 nM
GI50 [57]: 45.2 nM
GI50 [58]: 18.6 nM
GI50 [59]: 37.3 nM
GI50 [60]: 27 nM
GI50 [61]: 22.3 nM
GI50 [62]: 28.7 nM
GI50 [63]: 44.3 nM
